We go through twelve compounds from ChEMBL document CHEMBL1149797, “Synthesis and in vitro antibacterial activities of novel oxazolidinones” (Eur J Med Chem, 2008).

What all share (format): functional
Assay [1] has as its system Staphylococcus epidermidis. The experiment in a line: Antibacterial activity against Staphylococcus epidermidis ATCC 155 by broth microdilution technique. The procedure, abridged: (§1)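 Broth microdilution per CLSI (NCCLS) guidelines. Compounds were dissolved in DMSO with water added to give an 80% DMSO stock, then diluted 1:10 to working solutions in water or medium. They were tested at 0.125, 0.25, 0.5, 1, 2, 4, 8 and 16 (two-fold series) against the final inoculum. Each run included sterility controls and vehicle controls (plain medium; 4%, 2%, 1% DMSO). MIC was read as growth inhibition.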
On the technique in general: Dilution methods test growth across graded concentrations, often in twofold steps.

For a further assay, the system named is Staphylococcus aureus. The experiment in a line: Antibacterial activity against Staphylococcus aureus ATCC 25923 by broth microdilution technique. An outline of the steps: as §1
For another assay, the system named is Bacillus cereus. The experiment in a line: Antibacterial activity against Bacillus cereus ATCC 11778 by broth microdilution technique. An outline of the steps: as §1
The test system of the next assay is Enterococcus faecalis. The experiment in a line: Antibacterial activity against Enterococcus faecalis ATCC 35550 by broth microdilution technique. An outline of the steps: as §1
The next assay concerns Bacillus pumilus. The experiment in a line: Antibacterial activity against Bacillus pumilus ATCC 14884 by broth microdilution technique. The procedure, abridged: as §1
In another assay the test system is Streptococcus pyogenes. The experiment in a line: Antibacterial activity against Streptococcus pyogenes ATCC 14289 by broth microdilution technique. The procedure, abridged:
as §1

In general, MIC refers to the lowest concentration that inhibits growth of the organism. A low value points to greater potency.

The structures appear in SMILES notation. Values after ≈ are worked out from the molar mass of the structure shown.

Take `CC(=O)NC[C@H]1CN(c2ccc(N3CCN(C(=O)/C=C/c4ccco4)CC3)c(F)c2)C(=O)O1`: the MIC in assay [1] was 1 µg/mL (≈ 2.19 µM); in the assay with Staphylococcus aureus it was 0.5 µg/mL (≈ 1.1 µM); with Bacillus cereus, 0.5 µg/mL (≈ 1.1 µM); against Enterococcus faecalis, 0.5 µg/mL (≈ 1.1 µM); against Bacillus pumilus, 0.5 µg/mL (≈ 1.1 µM).

On to `CC(=O)NC[C@H]1CN(c2ccc(N3CCN(C(=O)/C=C/c4ccncc4)CC3)c(F)c2)C(=O)O1`, for which the MIC against Streptococcus pyogenes was determined as 0.5 µg/mL (≈ 1.07 µM); in assay [1], 2 µg/mL (≈ 4.28 µM); with Staphylococcus aureus, 4 µg/mL (≈ 8.56 µM); in the assay with Bacillus cereus, 1 µg/mL (≈ 2.14 µM); with Enterococcus faecalis, 2 µg/mL (≈ 4.28 µM); against Bacillus pumilus, 1 µg/mL (≈ 2.14 µM).

As for `CC(=O)NC[C@H]1CN(c2ccc(N3CCN(C(=O)/C=C/c4ccc(C)o4)CC3)c(F)c2)C(=O)O1`, the MIC in the assay with Streptococcus pyogenes is 0.5 µg/mL (≈ 1.06 µM); in assay [1] it was 0.5 µg/mL (≈ 1.06 µM); against Staphylococcus aureus, 2 µg/mL (≈ 4.25 µM); against Bacillus cereus it was 1 µg/mL (≈ 2.13 µM); in the assay on Enterococcus faecalis, 1 µg/mL (≈ 2.13 µM); against Bacillus pumilus it was 1 µg/mL (≈ 2.13 µM).

For `CC(=O)NC[C@H]1CN(c2ccc(N3CCN(C(=O)/C=C/c4ccc(C=O)o4)CC3)c(F)c2)C(=O)O1`, the MIC in the assay on Streptococcus pyogenes is 1 µg/mL (≈ 2.06 µM); in assay [1], 2 µg/mL (≈ 4.13 µM); in the assay on Staphylococcus aureus, 4 µg/mL (≈ 8.26 µM); against Bacillus cereus, 2 µg/mL (≈ 4.13 µM); against Enterococcus faecalis, 2 µg/mL (≈ 4.13 µM); in the assay with Bacillus pumilus it was 1 µg/mL (≈ 2.06 µM).

Turning to `CC(=O)NC[C@H]1CN(c2ccc(N3CCN(C(=O)/C=C/c4ccc(C(=O)[O-])o4)CC3)c(F)c2)C(=O)O1.[Na+]`, the MIC (in the assay with Streptococcus pyogenes; in assay [1]; in the assay with Staphylococcus aureus; against Bacillus cereus; in the assay with Enterococcus faecalis; in the assay with Bacillus pumilus) was greater than 16 µg/mL in each case.

Regarding `CC(=O)NC[C@H]1CN(c2ccc(N3CCN(C(=O)/C=C/c4ccc(COC(C)=O)o4)CC3)c(F)c2)C(=O)O1`, the MIC is 2 µg/mL (≈ 3.78 µM) in the assay with Streptococcus pyogenes; 2 µg/mL (≈ 3.78 µM) in assay [1]; 2 µg/mL (≈ 3.78 µM) with Staphylococcus aureus; 4 µg/mL (≈ 7.57 µM) against Bacillus cereus; 4 µg/mL (≈ 7.57 µM) against Enterococcus faecalis; 4 µg/mL (≈ 7.57 µM) against Bacillus pumilus.

As for `CC(=O)NC[C@H]1CN(c2ccc(N3CCN(C(=O)/C=C/c4cccs4)CC3)c(F)c2)C(=O)O1`, the MIC in the assay on Streptococcus pyogenes amounted to 1 µg/mL (≈ 2.12 µM); in assay [1], 0.5 µg/mL (≈ 1.06 µM); against Staphylococcus aureus, 1 µg/mL (≈ 2.12 µM); in the assay on Bacillus cereus, 0.5 µg/mL (≈ 1.06 µM); in the assay on Enterococcus faecalis it was 0.5 µg/mL (≈ 1.06 µM); in the assay on Bacillus pumilus, 0.5 µg/mL (≈ 1.06 µM).

As to `CC(=O)NC[C@H]1CN(c2ccc(N3CCN(C(=O)/C=C/c4ccsc4)CC3)c(F)c2)C(=O)O1`, the MIC came to 1 µg/mL (≈ 2.12 µM) in assay [1]; 0.5 µg/mL (≈ 1.06 µM) against Staphylococcus aureus; 0.5 µg/mL (≈ 1.06 µM) in the assay with Bacillus cereus; 0.5 µg/mL (≈ 1.06 µM) in the assay with Enterococcus faecalis; 0.5 µg/mL (≈ 1.06 µM) in the assay with Bacillus pumilus.

`CC(=O)NC[C@H]1CN(c2ccc(N3CCN(C(=O)/C=C/c4ccc(C(=O)O)o4)CC3)c(F)c2)C(=O)O1`: the MIC (with Streptococcus pyogenes; in assay [1]; in the assay with Staphylococcus aureus; with Bacillus cereus; with Enterococcus faecalis; in the assay with Bacillus pumilus) was greater than 16 µg/mL in each case.

For `CC(=O)NC[C@H]1CN(c2ccc(N3CCN(C(=O)/C=C/c4ccc[nH]4)CC3)c(F)c2)C(=O)O1`, the MIC against Streptococcus pyogenes was found to be 1 µg/mL (≈ 2.2 µM); in assay [1], 0.5 µg/mL (≈ 1.1 µM); in the assay on Staphylococcus aureus it was 1 µg/mL (≈ 2.2 µM); in the assay on Bacillus cereus, 1 µg/mL (≈ 2.2 µM); in the assay with Enterococcus faecalis it was 1 µg/mL (≈ 2.2 µM); in the assay with Bacillus pumilus it was 1 µg/mL (≈ 2.2 µM).

For the compound `CC(=O)NC[C@H]1CN(c2ccc(N3CCN(C(=O)/C=C/c4ccoc4)CC3)c(F)c2)C(=O)O1`, the MIC in the assay with Streptococcus pyogenes worked out at 0.5 µg/mL (≈ 1.1 µM); in assay [1], 0.5 µg/mL (≈ 1.1 µM); against Staphylococcus aureus it was 1 µg/mL (≈ 2.19 µM); against Bacillus cereus, 1 µg/mL (≈ 2.19 µM); with Enterococcus faecalis it was 1 µg/mL (≈ 2.19 µM); against Bacillus pumilus it was 1 µg/mL (≈ 2.19 µM).

Turning to `CC(=O)NC[C@H]1CN(c2ccc(N3CCN(C(=O)/C=C/c4c[nH]c5ccccc45)CC3)c(F)c2)C(=O)O1`, the minimum inhibitory concentration (MIC) in the assay with Streptococcus pyogenes amounted to 0.12 µg/mL (≈ 0.237 µM); in assay [1] it was 1 µg/mL (≈ 1.98 µM); with Staphylococcus aureus, 2 µg/mL (≈ 3.96 µM); with Bacillus cereus it was 0.25 µg/mL (≈ 0.495 µM); in the assay with Enterococcus faecalis it was 0.5 µg/mL (≈ 0.989 µM); against Bacillus pumilus, 0.5 µg/mL (≈ 0.989 µM).
